Publication PMC3667888 (Channels, 2013)
Positions count from the first letter of the chain named.

Legend:
Assay type in all cases: cell-based
[1] = molecular target: T1, Kv4.2 G314F mutant channels (co-injected with KChIP1b) (Rattus norvegicus, UniProt Q63881, G314F); assay: Two-electrode voltage clamp, G314F mutant Kv4.2/KChIP1b in Xenopus oocytes; conditions: read-out: inhibition of the peak K+ current
T1 sequence (Q63881 1-630 G314F): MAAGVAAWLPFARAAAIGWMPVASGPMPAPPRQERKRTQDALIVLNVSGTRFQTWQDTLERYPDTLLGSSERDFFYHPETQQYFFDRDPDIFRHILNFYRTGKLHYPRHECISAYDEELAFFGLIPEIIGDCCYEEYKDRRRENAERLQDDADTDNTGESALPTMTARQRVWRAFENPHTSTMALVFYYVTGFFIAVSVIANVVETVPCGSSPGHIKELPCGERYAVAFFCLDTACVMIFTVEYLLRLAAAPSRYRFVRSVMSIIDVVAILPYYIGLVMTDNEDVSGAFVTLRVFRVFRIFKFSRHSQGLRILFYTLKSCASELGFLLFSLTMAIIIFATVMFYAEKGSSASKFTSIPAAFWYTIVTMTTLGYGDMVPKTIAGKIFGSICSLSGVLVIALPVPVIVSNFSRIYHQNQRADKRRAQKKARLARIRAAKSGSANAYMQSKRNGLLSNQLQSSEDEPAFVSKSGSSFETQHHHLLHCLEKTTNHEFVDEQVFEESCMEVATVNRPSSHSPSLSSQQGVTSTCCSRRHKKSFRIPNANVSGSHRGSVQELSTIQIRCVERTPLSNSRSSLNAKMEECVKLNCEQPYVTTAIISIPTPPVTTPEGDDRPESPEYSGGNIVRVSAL
Outline: (§1)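 Rat Kv4.2 (WT or QuikChange mutant) RNA co-injected equimolar with KChIP1b, 5–10 ng/oocyte, into Xenopus oocytes held 1–5 d at 17–19 °C. Two-electrode voltage clamp at room temperature in perfused Na/K methanesulfonate HEPES saline, pH 7.4–7.5, with P/−4 or P/−6 leak subtraction. Peak current at +40 mV (from −90 mV) after 10 min of 10 μM AA is expressed relative to pre-AA current. Mean ± SE, n = cells.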

[2] = molecular target: T2, Kv4.2 V261F mutant channels (co-injected with KChIP1b) (Rattus norvegicus, UniProt Q63881, V261F); assay: Two-electrode voltage clamp, V261F mutant Kv4.2/KChIP1b in Xenopus oocytes
T2 sequence (Q63881 1-630 V261F): T1 sequence (Q63881 1-630 G314F) with V261F, F314G
Outline: as §1

[3] = molecular target: T3, Kv4.2 K318Q mutant channels (co-injected with KChIP1b) (Rattus norvegicus, UniProt Q63881, K318Q); assay: Two-electrode voltage clamp, K318Q mutant Kv4.2/KChIP1b in Xenopus oocytes
T3 sequence (Q63881 1-630 K318Q): T1 sequence (Q63881 1-630 G314F) with F314G, K318Q
Outline: as §1

[4] = molecular target: T4, Kv4.2 L313F mutant channels (co-injected with KChIP1b) (Rattus norvegicus, UniProt Q63881, L313F); assay: Two-electrode voltage clamp, L313F mutant Kv4.2/KChIP1b in Xenopus oocytes; conditions: 10 µM AA
T4 sequence (Q63881 1-630 L313F): T1 sequence (Q63881 1-630 G314F) with L313F, F314G
Outline: as §1

[5] = read-out: inhibition of the peak K+ current

inhibition at 10 µM [1]: 22% | V1/2 of conductance-voltage curve with AA ([2]; 10 µM AA, V261F): −17.1 mV | slope factor (k) of Boltzmann fit with AA ([2]; 10 µM AA, V261F): 10.9 | inhibition at 10 µM [2, 5]: 18% | V1/2 of conductance-voltage curve with AA ([3]; 10 µM AA, K318Q): −8.6 mV | slope factor (k) of Boltzmann fit with AA ([3]; 10 µM AA, K318Q): 11.3 | inhibition at 10 µM [3, 5]: 12% | sensitivity to AA [4]: retained its sensitivity to AA
SMILES: CCCCC/C=C\C/C=C\C/C=C\C/C=C\CCCC(=O)O [AA, arachidonic acid]
